The source of these data is ChEMBL document CHEMBL1641418, “Discovery of isoindoline and tetrahydroisoquinoline derivatives as potent, selective PPARδ agonists” (Bioorg Med Chem Lett, 2011).

The target of data set [1] is T1, Peroxisome proliferator-activated receptor delta (Homo sapiens, UniProt Q03181).
T1 sequence (Q03181 whole entry): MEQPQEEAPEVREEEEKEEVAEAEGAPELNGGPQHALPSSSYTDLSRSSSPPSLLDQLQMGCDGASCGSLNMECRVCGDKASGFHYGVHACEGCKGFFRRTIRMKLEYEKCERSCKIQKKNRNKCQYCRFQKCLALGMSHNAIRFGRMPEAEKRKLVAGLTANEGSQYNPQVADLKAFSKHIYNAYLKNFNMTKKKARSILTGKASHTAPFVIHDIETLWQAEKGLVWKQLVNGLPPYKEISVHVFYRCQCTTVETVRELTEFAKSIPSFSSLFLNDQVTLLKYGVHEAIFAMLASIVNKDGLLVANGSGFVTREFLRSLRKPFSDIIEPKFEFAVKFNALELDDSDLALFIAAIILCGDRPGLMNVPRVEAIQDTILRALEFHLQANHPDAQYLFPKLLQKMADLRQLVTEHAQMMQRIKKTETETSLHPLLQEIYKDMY
Kind of data set: Agonist activity at Gal4-fused human PPARdelta […] binding domain expressed in HEK293 cells by luciferase reporter gene assay. It counts as cell-based. For orientation: Reporter assays use an easily measured gene product as a stand-in for the process of interest.

The target in data set [2] is T2, Peroxisome proliferator-activated receptor alpha (Homo sapiens, UniProt Q07869).
T2 sequence (Q07869 whole entry): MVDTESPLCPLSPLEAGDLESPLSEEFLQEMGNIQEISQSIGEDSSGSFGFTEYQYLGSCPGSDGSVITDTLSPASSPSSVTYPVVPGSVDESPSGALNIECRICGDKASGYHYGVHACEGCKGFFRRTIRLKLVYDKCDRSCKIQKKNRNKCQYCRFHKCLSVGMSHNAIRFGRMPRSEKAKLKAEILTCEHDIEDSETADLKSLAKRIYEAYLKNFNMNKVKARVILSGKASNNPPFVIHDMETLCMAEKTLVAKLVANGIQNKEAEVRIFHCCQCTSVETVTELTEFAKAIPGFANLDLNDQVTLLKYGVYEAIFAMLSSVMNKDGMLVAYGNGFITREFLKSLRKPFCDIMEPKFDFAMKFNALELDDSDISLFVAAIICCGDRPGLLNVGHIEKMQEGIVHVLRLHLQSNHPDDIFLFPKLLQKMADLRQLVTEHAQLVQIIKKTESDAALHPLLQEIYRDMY
The data set can be described thus: Agonist activity at Gal4-fused human PPARalpha […] binding domain expressed in HEK293 cells by luciferase reporter gene assay. It counts as cell-based.

Data set [3] deals with T3, Peroxisome proliferator-activated receptor gamma (Homo sapiens, UniProt P37231).
T3 sequence (P37231 whole entry): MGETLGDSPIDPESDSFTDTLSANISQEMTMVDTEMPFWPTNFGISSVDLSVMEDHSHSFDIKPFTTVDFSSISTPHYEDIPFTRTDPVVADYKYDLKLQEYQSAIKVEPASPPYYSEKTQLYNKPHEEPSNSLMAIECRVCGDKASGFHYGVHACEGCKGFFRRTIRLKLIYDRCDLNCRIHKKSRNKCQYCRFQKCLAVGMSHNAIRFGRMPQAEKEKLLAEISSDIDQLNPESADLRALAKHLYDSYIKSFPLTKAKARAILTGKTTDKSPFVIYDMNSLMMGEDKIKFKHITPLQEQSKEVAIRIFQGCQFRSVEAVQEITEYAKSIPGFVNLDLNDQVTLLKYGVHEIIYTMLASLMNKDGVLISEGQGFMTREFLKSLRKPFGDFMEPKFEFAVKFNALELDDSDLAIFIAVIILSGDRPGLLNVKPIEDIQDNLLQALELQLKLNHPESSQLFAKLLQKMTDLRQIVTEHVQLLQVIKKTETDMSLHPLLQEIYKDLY
The data set can be described thus: Agonist activity at Gal4-fused human PPARgamma […] binding domain expressed in HEK293 cells by luciferase reporter gene assay. Format: cell-based.

A short description of data set [4]: Lipophilicity, log D of the compound. It counts as physicochemical. The note with it: octanol/water.
The target in data set [5] is T1, Peroxisome proliferator-activated receptor delta. The data set can be described thus: Induction of PPARdelta-mediated PDK4 mRNA upregulation in human myoblast after 24 hrs. The essentials: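 Myoblasts isolated from human vastus lateralis skeletal muscle by enzymatic digestion, then differentiated into myotubes for 7 days in 2% horse serum. Myotubes were exposed to compound for 24 h, and fold induction of PDK4 mRNA was measured. EC50 was taken from the dose–response curve, with GW501516 run as the reference agonist.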

A value given as a limit tells only on which side of the number the result lay.

Consider `Cc1cc(CN2CCC(C(=O)Nc3ccc(Cl)cc3Cl)C2)ccc1OCC(=O)O` (stereo not given), for which the EC50 in data set [1] worked out at 1 µM.
For the compound `Cc1cc(CN2Cc3ccccc3C[C@@H]2C(=O)Nc2ccc(Cl)cc2Cl)ccc1OCC(=O)O`, the values for the EC50 in data set [2], in data set [3] and in data set [1] were 1.25 µM, 0.8 µM and 0.0005 µM, respectively.
In data set [1], `Cc1cc(CN2Cc3ccccc3C2C(=O)Nc2cc(Cl)ccc2Cl)ccc1OCC(=O)O` (stereo not given) came in with a concentration for a half-maximal effect (EC50) of 0.32 µM.
Consider `Cc1cc(CN2Cc3ccccc3C2C(=O)Nc2ccc(Cl)cc2)ccc1OCC(=O)O` (stereo not given), for which, in data set [1], a half-maximal effect (EC50) was put at 2.5 µM.
As to `Cc1cc(CN2Cc3ncccc3CC2C(=O)Nc2ccc(Cl)cc2Cl)ccc1OCC(=O)O` (racemic), the response in data set [1] was half-maximal at 0.5 µM (EC50).
As for `Cc1cc(CN2Cc3cccnc3CC2C(=O)Nc2ccc(Cl)cc2Cl)ccc1OCC(=O)O` (racemic), in data set [1], the EC50 was 2 µM.
`Cc1cc(CN2Cc3ccccc3C2C(=O)Nc2ccc(Cl)cc2Cl)ccc1OCC(=O)O` (racemic): the results for the EC50 in data set [2], in data set [3] and in data set [1] were > 30 µM, > 30 µM and 0.025 µM, respectively. Besides, in data set [4], the logD is 2.6.
Take `Cc1cc(CN2Cc3ccccc3C2C(=O)Nc2ccccc2)ccc1OCC(=O)O` (stereo not given): the EC50 in data set [1] is > 60 µM.
Regarding `Cc1cc(CN2CCc3ccccc3C2C(=O)Nc2ccc(Cl)cc2Cl)ccc1OCC(=O)O` (racemic), the EC50 was 6.3 µM in data set [2], 2.7 µM in data set [3], 0.01 µM in data set [1] and 0.07 µM in data set [5]. In data set [4], this compound returned a logD of 2.6.
Consider `Cc1cc(CN2Cc3ccccc3C[C@H]2C(=O)Nc2ccc(Cl)cc2Cl)ccc1OCC(=O)O`, for which the EC50 in data set [2] is 2.5 µM; in data set [3], > 20 µM; in data set [1], 0.005 µM; in data set [5], 0.015 µM. The compound further gave a logD in data set [4] of 2.4.
`Cc1cc(CN2CCCC2C(=O)Nc2ccc(Cl)cc2Cl)ccc1OCC(=O)O` (stereo not given): it took 1.6 µM to reach a half-maximal effect in data set [1] (EC50).
For the compound `Cc1cc(CN2Cc3ccccc3C2C(=O)O)ccc1OCC(=O)O` (stereo not given), the EC50 in data set [1] is > 20 µM.

As a reminder, the EC50 is the concentration at which the effect is half-maximal. A low value points to an effect from little substance. For orientation: logD means lipophilicity at a set pH, counting ionised and neutral species.
